NSD2 HMT inh: blocks human histone methyltransferase NSD2 | AID 743445 | O96028 | NSD2 peptide methylation, AlphaScreen, 120 min | inhibition, % at 12.5 µM | 0.54% of 310,000 active; in the data active = inhibition above about 50%
ARNT-TACC3 inh: ARNT/TACC3 interaction disruption; Q9Y6A5; AlphaScreen His-ARNT PAS-B/GST-TACC3 binding, luminescence; TACC3 fragment carries E629A point mutation; inhibition, % at 9.99 µM; 0.66% of 390,000 active; AID 623870;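 active = mean inhibition of replicates at least 50% and at least half of replicates each reaching 50%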;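 note: 0% = complete ARNT plus TACC3 wells and 100% = ARNT alone without TACC3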
XiGFP reactiv: reactivates the inactive X chromosome in mouse fibroblasts; XiGFP mouse fibroblasts, % GFP-positive cells imaging, 3 d; cells co-treated with 5-aza-dC sensitizer; scaled so ellipticine positive control = 100%; activation, % at 7.58 µM; 0.055% of 360,000 active;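 active = mean normalized replicate activation at least 10% and every replicate at or above 10%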;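 note: 0% = median of on-plate neutral control wells and 100% = ellipticine 6 µM median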
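Material: SV40-immortalized XiGFP fibroblast cells, line 68-5-11 | Buffer or medium: DMEM containing 5-aza-dC | Dosing: One concentration, pinned | Times: 3 d treatment, 15 min room-temperature fixation | Controls: Ellipticine 6 µM positive control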
sPLA2-III inh: Blocks human group III sPLA2 activity; 0.56% of 370,000 active; QFRET BODIPY PC-A2 liposome hydrolysis, fluorescence; AID 743126; inhibition, % at 12.2 µM;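 active = inhibition above mean plus 3 SD of compounds lying within the high and low control bounds, cut at about 19% in these data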;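 note: 0% = median of test compound wells and 100% = no enzyme DMSO wells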
SR-BI DiI-HDL act: SR-BI HDL lipid transfer activation | CHO ldlA[mSR-BI] cells, DiI-HDL uptake fluorescence, 3 h; 100 = double the neutral-control signal | activation, % at 12.5 µM | 0.096% of 320,000 active;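 active = mean replicate activation of at least 60% and every replicate at or above 60%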;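 note: 0% = median plate neutral-control signal and 100% = twice that signal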
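Assay system: LDL receptor-deficient CHO ldlA cells overexpressing murine SR-BI / Medium: BSA-supplemented, HEPES-buffered Ham's F12, pH 7.4 / Probe or stimulus: DiI-labelled HDL at 10 µg/mL final / Timing: compound with DiI-HDL co-incubation, 3 h at 37 °C / Technique: bottom-read cell fluorescence after medium removal, ex 550/em 595 nm / Measure: HDL uptake via cellular fluorescence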
SR-BI HDL uptake: inhibitors of mouse SR-BI mediated HDL lipid uptake; Q61009; ldlA[mSR-BI] CHO cells, DiI-HDL uptake fluorescence, 3 h; inhibition, % at 12.5 µM; 0.96% of 320,000 active; AID 488896;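 active = mean replicate inhibition of at least 70% and a set share of replicates each scoring 70 or more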;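 note: 0% = median of neutral control wells and 100% = median of positive control wells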
Target sequence (Q61009 whole entry, looked up): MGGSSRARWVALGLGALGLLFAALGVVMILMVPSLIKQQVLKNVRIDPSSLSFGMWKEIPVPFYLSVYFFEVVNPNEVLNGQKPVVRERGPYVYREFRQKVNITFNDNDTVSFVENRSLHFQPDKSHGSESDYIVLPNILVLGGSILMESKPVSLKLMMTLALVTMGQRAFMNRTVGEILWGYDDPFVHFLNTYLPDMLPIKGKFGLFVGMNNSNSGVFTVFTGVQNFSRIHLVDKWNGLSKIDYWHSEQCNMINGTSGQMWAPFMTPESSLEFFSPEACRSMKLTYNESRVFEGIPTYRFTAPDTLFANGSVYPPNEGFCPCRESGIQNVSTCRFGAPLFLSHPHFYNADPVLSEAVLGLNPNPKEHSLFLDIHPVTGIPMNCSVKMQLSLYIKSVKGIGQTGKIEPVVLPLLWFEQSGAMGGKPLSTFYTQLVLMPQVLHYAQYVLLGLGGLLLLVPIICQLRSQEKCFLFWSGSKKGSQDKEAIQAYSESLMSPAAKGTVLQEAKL
sPLA2 confirm: human GIII-sPLA2 inhibition, confirmation; shares compounds with sPLA2-III inh; recombinant hGIII-sPLA2, BODIPY PC-A2 QFRET fluorescence; 34% of 2,000 active; AID 743280; inhibition, % at 12.2 µM;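 active = mean inhibition across triplicates above the hit cutoff set in the earlier primary screen, cut at about 19% in these data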;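 note: 0% = enzyme with DMSO and 100% = DMSO wells lacking enzyme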
535nm interf: counter-screen for HGIII-sPLA2 inhibitors: 535nm fluorescence interference; shares compounds with sPLA2-III inh; BODIPY FL product fluorescence interference, QFRET; inhibition, % at 12.2 µM; 8.5% of 2,000 active; AID 743282;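 active = average inhibition above the solvent-only control mean plus 3 SD, cut at about 6% in these data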;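 note: 0% = DMSO with substrate plus product and 100% = DMSO with substrate alone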
BODIPY interf DR: 535nm optical interference dose response, HGIII-sPLA2 counter-screen; 240 tested, under 10 active; shares compounds with sPLA2-III inh; IC50, µM; AID 743455; BODIPY FL product fluorescence interference, cell-free;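 active = IC50 at or below 10 µM; inactive = IC50 above 10 µM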
Active calls of the source: *; nt = no result given. A selection: hits, their analogues and other compounds. The true share with any hit is near 2%.

SMILES	NSD2 HMT inh	ARNT-TACC3 inh	XiGFP reactiv	sPLA2-III inh	SR-BI DiI-HDL act	SR-BI HDL uptake	sPLA2 confirm	535nm interf	others
Nc1nc(N)c2cc(CNc3ccc(Cl)c(Cl)c3)ccc2n1	8	nt	0	23*	nt	nt	11	-14
O=C(NNC(=S)NC1CCCCC1)c1ccccc1Br	-2	6	0	21*	22	-22	29*	-3	BODIPY interf DR=>122
CCOC(=O)Cn1c(=O)c2c(nc(N3CCCCC3)n2C)n(C)c1=O	1	0	nt	20*	15	-15	-3	-6
COc1ccc(NC(=O)c2cccc3ccccc23)cc1OC	0	nt	0	14	nt	nt	nt	nt
CC(Oc1ccc(Cl)cc1)C(=O)NNC(=S)NC(=O)c1ccco1 (configuration not stated)	0	4	0	28*	6	-6	36*	-1	BODIPY interf DR=>122
O=C(Nc1ccn(CCCNCc2ccccn2)c(=O)n1)OCc1ccccc1	nt	nt	0	21*	-20	20	6	-16
NC1=NN=C(N2N=C(c3ccc(Br)cc3)CC2(O)C(F)(F)F)n2ncnc2C1 (configuration not stated)	0	0	0	-58	2	-2	nt	nt
CCn1c(-c2csc3ccccc23)n[nH]c1=S	-3	-6	0	24*	-14	14	22*	1
CCOC(=O)c1sc(=S)n(-c2ccc(OC)cc2)c1N	4	1	0	25*	-12	12	15	-1
Cc1cccc(-n2c(C)c(-c3ccccc3)[nH]c2=S)c1	15	12	0	29*	-3	3	33*	0
O=C(NCCN1CCOCC1)c1ccc(Cl)c(S(=O)(=O)N2CCCCCC2)c1	2	-3	nt	6	19	-19	nt	nt
CCN(CC)c1ccc(C=Nc2ccccc2C)c(O)c1	8	4	0	20*	-10	10	10	-3
CC1CC(O)(CC(O)(c2ccccc2)c2ccccc2)C(C)CN1C (configuration not stated)	4	-6	0	19*	37	-37	-13	-16
COc1cccc(N=NC2C(=O)N(C(N)=S)N=C2C)c1 (configuration not stated)	2	0	0	23*	6	-6	14	-2
O=C(Cc1ccccc1)Nc1c[nH]c(=O)[nH]c1=O	-1	-3	nt	-2	28	-28	nt	nt
C/C(=N\NC(=S)NCC(C)(C)C)c1cc(F)cc(F)c1O	2	-6	0	33*	-35	35	43*	0	BODIPY interf DR=>122
CCCCC(=O)NNC(=S)NC(=O)c1ccc(C)cc1	-11	24	0	12	16	-16	nt	nt
COc1ccc(NC(=S)NCc2ccc3c(c2)cc(C)n3C)cc1	nt	29	0	22*	-17	17	2	-2
S=C(/N=c1/sccn1Cc1ccccc1)NC1CC1	26	0	0	20*	-12	12	18	-6
CC1Oc2ccccc2C=C1/C=N/NC(=O)[C@@H](C)NC(=O)OC(C)(C)C (some centres not stated)	-1	6	0	3	14	-14	nt	nt
COc1ccc(N2CCN(C(=N)/C(C(C)=O)=C(\C)O)CC2)cc1	4	-1	nt	8	6	-6	nt	nt
CC(C)(C)[C@H]1COC(=O)[C@@H](NC(=O)OCC2c3ccccc3-c3ccccc32)C/C=C\C[C@@H](CC(=O)N[C@@H](CO)Cc2ccccc2)C(=O)N1	nt	-9	0	-9	-34	34	nt	nt
COCCCNC(=S)N/N=C/c1ccc2c(c1)OCO2	-2	3	0	24*	-15	15	12	-3
CCOC(=O)N1CCN(S(=O)(=O)c2ccc(C)cc2)C1	-4	0	0	6	nt	nt	nt	nt
CC1CCCCC1NC(=O)COC(=O)c1ccc([N+](=O)[O-])o1 (configuration not stated)	nt	18	0	4	7	-7	nt	nt
SMILES	NSD2 HMT inh	ARNT-TACC3 inh	XiGFP reactiv	sPLA2-III inh	SR-BI DiI-HDL act	SR-BI HDL uptake	sPLA2 confirm	535nm interf	others
Cc1cccc(S(=O)(=O)N2C[C@H]3[C@@H](c4ccccc42)[C@@H](CO)N3Cc2ccccn2)c1	nt	11	0	nt	nt	nt	nt	nt
O=C(Nc1ccccc1OC(F)F)c1cc2c(s1)CCC2	1	nt	0	-6	-38	38	nt	nt
Cn1c(SCC(=O)c2ccccc2F)nnc1C1CC1	2	-23	nt	-2	3	-3	nt	nt
Cc1ccc(-n2[nH]c(C)c(C=Nc3ccc(S(=O)(=O)Nc4nc(C)cc(C)n4)cc3)c2=O)c(C)c1	10	-1	0	0	4	-4	nt	nt
CCC(=O)Nc1ccc2c(c1)C(=O)N(C)[C@@H]1CC[C@@H](CC(=O)NCCN3CCCCC3)O[C@H]1CO2	nt	-8	0	21*	nt	nt	2	-5
O=C(Nc1ccc(Cl)cc1Cl)NC1CCN(S(=O)(=O)c2ccc(F)cc2)CC1	-2	-1	0	21*	-15	15	-26	-3
CC1(C(=O)NS(=O)(=O)C2CC2)CCN(C(=O)CSc2ccccc2)C1 (configuration not stated)	-3	nt	0	-3	nt	nt	nt	nt
CC1(C(=O)NS(=O)(=O)c2cccc(F)c2)CCN1C(=O)C/C=C/c1ccccc1 (configuration not stated)	-1	nt	0	13	nt	nt	nt	nt
C[C@H](CO)N1C[C@H](C)[C@H](CN(C)C(=O)C2CCOCC2)Oc2ncc(C#CC3(O)CCCC3)cc2C1=O	nt	nt	-1	nt	nt	nt	nt	nt
O=C(NN=Cc1ccc2c(c1)CCC2)c1ccccc1[N+](=O)[O-]	2	nt	0	-3	nt	nt	nt	nt
O=C(NCc1ccccc1F)C1CCN(C(=O)c2sccc2-n2cccc2)CC1	5	0	0	-3	-69	69	nt	nt
CC(=O)NC(=S)Nc1ccc(NC(=S)NC(=O)/C=C/c2ccco2)cc1	1	0	0	2	-42	42	nt	nt
CSC1=NCCCN1C(=O)c1c(-c2ccccc2Cl)noc1C	-5	2	0	22*	8	-8	-2	-6
Fc1ccc(CSc2ccc(-c3ccc4c(c3)OCO4)nn2)cc1	-1	3	0	6	12	-12	nt	nt
COc1ccc(OCC(=O)NCCCn2ccnc2)cc1	-1	22	0	-7	15	-15	nt	nt
N/C(=N\OC(=O)COc1ccc([N+](=O)[O-])cc1)c1ccncc1	0	-7	0	6	17	-17	nt	nt
Cc1ccccc1C(=O)N/N=C1\SCC(=O)N1Cc1ccco1	7	-6	0	5	9	-9	nt	nt

Bioassay records: PubChem, several laboratories
